{"source": "ChEMBL document CHEMBL4007430", "about": "“Synthesis and Cytostatic and Antiviral Profiling of Thieno-Fused 7-Deazapurine Ribonucleosides” (J Med Chem, 2017)", "key": {"[1]": {"target": "T1, Adenosine kinase (Homo sapiens, UniProt P55263)", "T1 sequence (P55263 whole entry)": "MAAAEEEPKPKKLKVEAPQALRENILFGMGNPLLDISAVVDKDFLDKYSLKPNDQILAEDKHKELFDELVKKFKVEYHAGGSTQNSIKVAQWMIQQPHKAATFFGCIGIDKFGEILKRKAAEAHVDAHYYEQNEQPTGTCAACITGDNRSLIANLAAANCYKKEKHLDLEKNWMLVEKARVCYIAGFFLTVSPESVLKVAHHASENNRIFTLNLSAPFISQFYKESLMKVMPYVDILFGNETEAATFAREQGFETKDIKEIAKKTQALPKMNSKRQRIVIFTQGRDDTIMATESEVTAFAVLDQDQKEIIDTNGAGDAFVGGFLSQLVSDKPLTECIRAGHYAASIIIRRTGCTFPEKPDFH", "experiment": "Drug level assessed as human ADK-mediated compound formation treated with adenosine at 50 uM after 30 mins by HPLC analysis", "type": "ADME", "settings": "0.5 h"}, "[2]": {"test_system": "BJ", "experiment": "Cytotoxicity against human BJ cells assessed as cell growth inhibition after 72 hrs by MTS assay", "type": "cell-based", "summary_of_the_method": "(§1)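 Cells were exposed to compound for 3 days, then stained with MTS as a quantitative metabolic read-out. IC50 is the concentration that inhibits cell growth by 50%.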"}, "[3]": {"test_system": "MRC5", "experiment": "Cytotoxicity against human MRC5 cells assessed as cell growth inhibition after 72 hrs by MTS assay", "type": "cell-based", "settings": "MRC5, 72 h", "summary_of_the_method": "as §1"}, "[4]": {"experiment": "Cytotoxicity against mrp-1/mdr-1 overexpressing human CEM-DNR-bulk cells assessed as cell growth inhibition after 72 hrs by MTS assay", "type": "functional, cell-based", "summary_of_the_method": "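Cells were exposed to compound for 3 days, then stained with MTS as a quantitative metabolic read-out.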"}, "[5]": {"test_system": "HCT-116", "experiment": "Cytotoxicity against human HCT116 cells assessed as cell growth inhibition after 72 hrs by MTS assay", "type": "functional, cell-based", "settings": "HCT-116, 72 h", "summary_of_the_method": "as §1"}, "[6]": {"test_system": "HCT-116", "experiment": "Cytotoxicity against p53 deficient human HCT116 cells assessed as cell growth inhibition after 72 hrs by MTS assay", "type": "functional, cell-based", "settings": "HCT-116, 72 h", "summary_of_the_method": "as §1"}, "[7]": {"test_system": "K562", "experiment": "Cytotoxicity against human K562 cells assessed as cell growth inhibition after 72 hrs by MTS assay", "type": "functional, cell-based", "settings": "K562, 72 h", "summary_of_the_method": "as §1"}, "[8]": {"experiment": "Cytotoxicity against human K562-TAX cells assessed as cell growth inhibition after 72 hrs by MTS assay", "type": "functional, cell-based", "summary_of_the_method": "as §1"}, "[9]": {"test_system": "U2OS", "experiment": "Cytotoxicity against human U2OS cells assessed as cell growth inhibition after 72 hrs by MTS assay", "type": "functional, cell-based"}, "[10]": {"test_system": "HL-60", "experiment": "Cytotoxicity against human HL60 cells assessed as reduction in cell viability after 72 hrs by XTT assay", "type": "functional, cell-based", "settings": "HL-60, 72 h", "summary_of_the_method": "(§2)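 Cells were incubated with compound for 3 days. Viability was then measured with the XTT tetrazolium assay.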"}, "[11]": {"test_system": "HepG2", "experiment": "Cytotoxicity against human HepG2 cells assessed as reduction in cell viability after 72 hrs by XTT assay", "type": "functional, cell-based", "settings": "HepG2, 72 h", "summary_of_the_method": "as §2"}, "[12]": {"test_system": "HeLa S3", "experiment": "Cytotoxicity against human HeLaS3 cells assessed as reduction in cell viability after 72 hrs by XTT assay", "type": "functional, cell-based", "settings": "HeLa S3, 72 h", "summary_of_the_method": "as §2"}, "[13]": {"test_system": "A549", "experiment": "Cytotoxicity against human A549 cells assessed as cell growth inhibition after 72 hrs by MTS assay", "type": "functional, cell-based", "settings": "A549, 72 h", "summary_of_the_method": "as §1"}, "[14]": {"target": "T1, Adenosine kinase", "experiment": "Drug metabolism in human BJ cells assessed as ADK-mediated 4-Methylsulfanyl-8-(beta-D-ribofuranosyl)-8H-thieno[3,2:4,5]-pyrrolo[2,3-d]pyrimidine-5-O-monophosphate Sodium Salt formation per 5 x10^5 cells at 1 umol/L after 1 hr by UPLC-MS/MS analysis", "type": "ADME, cell-based", "settings": "1 µM"}, "[15]": {"target": "T1, Adenosine kinase", "experiment": "Drug metabolism in human HCT116 cells assessed as ADK-mediated 4-Methylsulfanyl-8-(beta-D-ribofuranosyl)-8H-thieno[3,2:4,5]-pyrrolo[2,3-d]pyrimidine-5-O-monophosphate Sodium Salt formation per 5 x10^5 cells at 1 umol/L after 1 hr by UPLC-MS/MS analysis", "type": "ADME, cell-based", "settings": "1 µM"}, "[16]": {"target": "T1, Adenosine kinase", "experiment": "Drug metabolism in human BJ cells assessed as ADK-mediated 4-Methylsulfanyl-8-(beta-D-ribofuranosyl)-8H-thieno[3,2:4,5]-pyrrolo[2,3-d]pyrimidine-5-O-monophosphate Sodium Salt formation per 5 x10^5 cells at 1 umol/L after 3 hrs by UPLC-MS/MS analysis", "type": "ADME, cell-based", "settings": "1 µM"}, "[17]": {"target": "T1, Adenosine kinase", "experiment": "Drug metabolism in human HCT116 cells assessed as ADK-mediated 4-Methylsulfanyl-8-(beta-D-ribofuranosyl)-8H-thieno[3,2:4,5]-pyrrolo[2,3-d]pyrimidine-5-O-monophosphate Sodium Salt formation per 5 x10^5 cells at 1 umol/L after 3 hrs by UPLC-MS/MS analysis", "type": "ADME, cell-based", "settings": "1 µM"}, "[18]": {"target": "T1, Adenosine kinase", "experiment": "Drug metabolism in human BJ cells assessed as ADK-mediated 4-Methylsulfanyl-8-(beta-D-ribofuranosyl)-8H-thieno[3,2:4,5]-pyrrolo[2,3-d]pyrimidine-5-O-monophosphate Sodium Salt formation per 5 x10^5 cells at 10 umol/L after 1 hr by UPLC-MS/MS analysis", "type": "ADME, cell-based", "settings": "10 µM"}, "[19]": {"target": "T1, Adenosine kinase", "experiment": "Drug metabolism in human HCT116 cells assessed as ADK-mediated 4-Methylsulfanyl-8-(beta-D-ribofuranosyl)-8H-thieno[3,2:4,5]-pyrrolo[2,3-d]pyrimidine-5-O-monophosphate Sodium Salt formation per 5 x10^5 cells at 10 umol/L after 1 hr by UPLC-MS/MS analysis", "type": "ADME, cell-based", "settings": "10 µM"}, "[20]": {"target": "T1, Adenosine kinase", "experiment": "Drug metabolism in human BJ cells assessed as ADK-mediated 4-Methylsulfanyl-8-(beta-D-ribofuranosyl)-8H-thieno[3,2:4,5]-pyrrolo[2,3-d]pyrimidine-5-O-monophosphate Sodium Salt formation per 5 x10^5 cells at 10 umol/L after 3 hrs by UPLC-MS/MS analysis", "type": "ADME, cell-based", "settings": "10 µM"}, "[21]": {"target": "T1, Adenosine kinase", "experiment": "Drug metabolism in human HCT116 cells assessed as ADK-mediated 4-Methylsulfanyl-8-(beta-D-ribofuranosyl)-8H-thieno[3,2:4,5]-pyrrolo[2,3-d]pyrimidine-5-O-monophosphate Sodium Salt formation per 5 x10^5 cells at 10 umol/L after 3 hrs by UPLC-MS/MS analysis", "type": "ADME, cell-based", "settings": "10 µM"}, "[22]": {"target": "T1, Adenosine kinase", "experiment": "Drug level in human BJ cells assessed as ADK-mediated compound formation treated with 4-Methylsulfanyl-8-(beta-D-ribofuranosyl)-8H-thieno[3',2':4,5]-pyrrolo[2,3-d]pyrimidine at 1 umol/L after 1 hr by UPLC-MS/MS analysis", "type": "ADME, cell-based"}, "[23]": {"target": "T1, Adenosine kinase", "experiment": "Drug level in human BJ cells assessed as ADK-mediated compound formation treated with 4-Methylsulfanyl-8-(beta-D-ribofuranosyl)-8H-thieno[3',2':4,5]-pyrrolo[2,3-d]pyrimidine at 1 umol/L after 3 hrs by UPLC-MS/MS analysis", "type": "ADME, cell-based"}, "[24]": {"target": "T1, Adenosine kinase", "experiment": "Drug level in human BJ cells assessed as ADK-mediated compound formation treated with 4-Methylsulfanyl-8-(beta-D-ribofuranosyl)-8H-thieno[3',2':4,5]-pyrrolo[2,3-d]pyrimidine at 10 umol/L after 1 hr by UPLC-MS/MS analysis", "type": "ADME, cell-based"}, "[25]": {"target": "T1, Adenosine kinase", "experiment": "Drug level in human BJ cells assessed as ADK-mediated compound formation treated with 4-Methylsulfanyl-8-(beta-D-ribofuranosyl)-8H-thieno[3',2':4,5]-pyrrolo[2,3-d]pyrimidine at 10 umol/L after 3 hrs by UPLC-MS/MS analysis", "type": "ADME, cell-based"}, "[26]": {"target": "T1, Adenosine kinase", "experiment": "Drug level in human HCT116 cells assessed as ADK-mediated compound formation treated with 4-Methylsulfanyl-8-(beta-D-ribofuranosyl)-8H-thieno[3',2':4,5]-pyrrolo[2,3-d]pyrimidine at 1 umol/L after 1 hr by UPLC-MS/MS analysis", "type": "ADME, cell-based"}, "[27]": {"target": "T1, Adenosine kinase", "experiment": "Drug level in human HCT116 cells assessed as ADK-mediated compound formation treated with 4-Methylsulfanyl-8-(beta-D-ribofuranosyl)-8H-thieno[3',2':4,5]-pyrrolo[2,3-d]pyrimidine at 1 umol/L after 3 hrs by UPLC-MS/MS analysis", "type": "ADME, cell-based"}, "[28]": {"target": "T1, Adenosine kinase", "experiment": "Drug level in human HCT116 cells assessed as ADK-mediated compound formation treated with 4-Methylsulfanyl-8-(beta-D-ribofuranosyl)-8H-thieno[3',2':4,5]-pyrrolo[2,3-d]pyrimidine at 10 umol/L after 1 hr by UPLC-MS/MS analysis", "type": "ADME, cell-based"}, "[29]": {"target": "T1, Adenosine kinase", "experiment": "Drug level in human HCT116 cells assessed as ADK-mediated compound formation treated with 4-Methylsulfanyl-8-(beta-D-ribofuranosyl)-8H-thieno[3',2':4,5]-pyrrolo[2,3-d]pyrimidine at 10 umol/L after 3 hrs by UPLC-MS/MS analysis", "type": "ADME, cell-based"}, "[30]": {"target": "T1, Adenosine kinase", "experiment": "Drug level assessed as human ADK-mediated compound formation treated with 4-Methylsulfanyl-8-(beta-D-ribofuranosyl)-8H-thieno[3',2':4,5]-pyrrolo[2,3-d]pyrimidine at 50 uM after 30 mins by HPLC analysis", "type": "ADME", "settings": "0.5 h"}, "[31]": {"test_system": "CCRF-CEM", "experiment": "Cytotoxicity against human CCRF-CEM cells assessed as cell growth inhibition after 72 hrs by MTS assay"}}, "data": [{"compound": "Nc1ncnc2c1ncn2[C@@H]1O[C@H](COP(=O)(O)O)[C@@H](O)[C@H]1O", "note": "[ADENOSINE PHOSPHATE]", "values": [{"measurement": "Drug metabolism", "setting": "[1]", "result": "Metabolite_Detected"}]}, {"compound": "CSc1ncnc2c1c1ccsc1n2[C@@H]1O[C@H](COP(=O)([O-])O)[C@@H](O)[C@H]1O.[Na+]", "values": [{"measurement": "IC50", "setting": "[2]", "result": 730, "unit": "nM"}, {"measurement": "IC50", "setting": "[3]", "result": "> 50000", "unit": "nM"}, {"measurement": "IC50", "setting": "[4]", "result": "> 50000", "unit": "nM"}, {"measurement": "IC50", "setting": "[5]", "result": 250, "unit": "nM"}, {"measurement": "IC50", "setting": "[6]", "result": 260, "unit": "nM"}, {"measurement": "IC50", "setting": "[7]", "result": 1320, "unit": "nM"}, {"measurement": "IC50", "setting": "[8]", "result": "> 50000", "unit": "nM"}, {"measurement": "IC50", "setting": "[9]", "result": 2590, "unit": "nM"}, {"measurement": "IC50", "setting": "[10]", "result": 770, "unit": "nM"}, {"measurement": "IC50", "setting": "[11]", "result": 770, "unit": "nM"}, {"measurement": "IC50", "setting": "[12]", "result": 2190, "unit": "nM"}, {"measurement": "IC50", "setting": "[13]", "result": "> 50000", "unit": "nM"}, {"measurement": "Drug metabolism", "setting": "[14]", "result": 13.8, "unit": "pmol"}, {"measurement": "Drug metabolism", "setting": "[15]", "result": 76.2, "unit": "pmol"}, {"measurement": "Drug metabolism", "setting": "[16]", "result": 4933.3, "unit": "pmol"}, {"measurement": "Drug metabolism", "setting": "[17]", "result": 75.6, "unit": "pmol"}, {"measurement": "Drug metabolism", "setting": "[18]", "result": 6694.3, "unit": "pmol"}, {"measurement": "Drug metabolism", "setting": "[19]", "result": 98.5, "unit": "pmol"}, {"measurement": "Drug metabolism", "setting": "[20]", "result": 6862.8, "unit": "pmol"}, {"measurement": "Drug metabolism", "setting": "[21]", "result": 144.3, "unit": "pmol"}, {"measurement": "Drug metabolism", "setting": "[22]", "result": "Metabolite_Detected"}, {"measurement": "Drug metabolism", "setting": "[23]", "result": "Metabolite_Detected"}, {"measurement": "Drug metabolism", "setting": "[24]", "result": "Metabolite_Detected"}, {"measurement": "Drug metabolism", "setting": "[25]", "result": "Metabolite_Detected"}, {"measurement": "Drug metabolism", "setting": "[26]", "result": "Metabolite_Detected"}, {"measurement": "Drug metabolism", "setting": "[27]", "result": "Metabolite_Detected"}, {"measurement": "Drug metabolism", "setting": "[28]", "result": "Metabolite_Detected"}, {"measurement": "Drug metabolism", "setting": "[29]", "result": "Metabolite_Detected"}, {"measurement": "Drug metabolism", "setting": "[30]", "result": "Metabolite_Detected"}, {"measurement": "IC50", "setting": "[31]", "result": 190, "unit": "nM"}]}]}
